Measurements taken from ChEMBL document CHEMBL3992512, “The Discovery and Hit-to-Lead Optimization of Tricyclic Sulfonamides as Potent and Efficacious Potentiators of Glycine Receptors” (J Med Chem, 2017).
Calls of active or inactive are those of the source.

Experiments:
[1] = Ratio of unbound Cmax in mouse brain to EC50 for glycine alpha3 receptor in mouse model of spared nerve injury-induced tactile allodynia at 20 mg/kg, po
[2] = target: T1, Glycine receptor subunit alpha-3 (Homo sapiens, UniProt O75311); assay: Binding affinity to human glycine alpha3 receptor expressed in HEK293T cells by SPR assay; design: species or system HEK-293T
T1 sequence (O75311 whole entry): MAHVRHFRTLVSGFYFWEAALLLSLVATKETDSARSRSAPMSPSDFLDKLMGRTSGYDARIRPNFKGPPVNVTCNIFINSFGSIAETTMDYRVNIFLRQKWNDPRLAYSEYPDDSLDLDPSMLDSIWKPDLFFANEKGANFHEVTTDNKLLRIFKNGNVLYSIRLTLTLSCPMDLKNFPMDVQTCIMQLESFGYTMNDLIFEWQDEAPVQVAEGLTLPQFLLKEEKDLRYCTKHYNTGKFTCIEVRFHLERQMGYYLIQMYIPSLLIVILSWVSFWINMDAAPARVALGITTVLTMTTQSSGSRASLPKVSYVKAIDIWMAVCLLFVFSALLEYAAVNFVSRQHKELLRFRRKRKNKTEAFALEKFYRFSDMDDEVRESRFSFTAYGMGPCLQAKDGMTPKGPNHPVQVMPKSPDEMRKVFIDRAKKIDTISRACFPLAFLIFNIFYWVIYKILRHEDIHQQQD

Mus musculus [3] = assay: Antiallodynic activity in mouse model of spared nerve injury-induced tactile allodynia assessed as tactile threshold at 20 mg/kg, po measured 60 mins post dose by Von Frey filament assay (reference value: 0.82 +/- 0.19 g); type: functional
[4] = target: T1, Glycine receptor subunit alpha-3; assay: Positive allosteric modulation of human glycine alpha3 receptor expressed in HEK293T cells assessed as potentiation of glycine-induced increase in chloride ion flux after 4 mins by membrane potential blue dye based FLIPR assay; type: cell-based, HEK-293T
[5] = target: Glycine receptor alpha-3/beta (Homo sapiens) (UniProt O75311+P48167); assay: Positive allosteric modulation of human glycine alpha3beta receptor expressed in HEK293T cells assessed as compound concentration required to induce up to 3-fold leftward shift in glycine-induced increase in chloride ion flux after 4 mins by Schild plot analysis; type: cell-based
In short: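 HEK293T cells stably expressing human GlyRα3β, ~12000 cells/well, plated overnight and loaded with membrane potential blue dye. Glycine 1:2 dilution series premixed with compound at varying concentrations in HEPES/NaCl/mannitol buffer, pH 7.4. FLIPR fluorescence read 4 min and processed as AUC over baseline. mEC₃ is the lowest tested concentration giving a ≥3-fold leftward shift of glycine EC₅₀.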

[6] = Ratio of unbound Cmax in mouse brain to EC50 for glycine alpha3 receptor in mouse model of spared nerve injury-induced tactile allodynia at 10 mg/kg, po
In short: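 Mice dosed orally; unbound brain Cmax is total brain concentration × brain fraction unbound, sampled at multiple time points. It is divided by EC₅₀ for potentiation of mouse GlyRα3.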

human MDR1 = assay: Efflux ratio of passive apparent permeability in MDCK cells harboring human MDR1; type: ADME, cell-based, Canis lupus familiaris; settings: dog
In short: (§1)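 Bidirectional transport at 5 μM, in triplicate, across MDCK cells carrying control vector, human MDR1 or human ABCG2 (BCRP). Passive Papp is the mean of both directions in vector-control cells. Efflux ratios come from the MDR1 and BCRP lines.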

Mus musculus [7] = species: Mus musculus; assay: Ex vivo positive allosteric modulation of glycine receptor in C57BL/6 mouse spinal cord assessed as potentiation of glycine-induced post synaptic current amplitude at 0.5 uM at holding potential of -60 mV after 10 mins in presence of sodium channel inhibitor TTX/AMPA/kainate receptor antagonist CNQX/GABAa receptor antagonist bicuculline/NMDA receptor antagonist APV by electrophysiology method relative to glycine alone
In short: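 Adult mouse spinal cord slices; dorsal horn neurons in laminae I–II were identified histologically and confirmed glycinergic by focal glycine (20 μM) with strychnine (10 μM) reversal. Postsynaptic current amplitude was recorded with glycine 20 μM alone, then with glycine plus compound at 0.5 μM, then with strychnine added. The readout is the mean ratio of PSC amplitude (compound + glycine / glycine alone), n = 5.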

[8] = Intrinsic clearance in mouse liver microsomes up to 40 mins in presence of NADPH; type: ADME, microsome; settings: read-out: CLH
[9] = Oral bioavailability in mouse at 10 mg/kg; type: ADME, organism-based; settings: in vivo
[10] = Passive apparent permeability in MDCK cells; type: ADME, cell-based, Canis lupus familiaris; settings: dog; in short: as §1
human BCRP = assay: Efflux ratio of passive apparent permeability in MDCK cells harboring human BCRP; type: ADME, cell-based, Canis lupus familiaris; settings: dog; in short: as §1
[11] = Intrinsic clearance in human liver microsomes; type: ADME, microsome; settings: read-out: CLH

| Structure (SMILES) | Ratio [1] | Kd [2] | Activity (Mus musculus [3]) | EC50 [4] | MEC [5] | Ratio [6] | efflux ratio (human MDR1) | fold change (FC) (Mus musculus [7]) | microsomal CLint [8] | bioavailability [9] | Papp [10] | efflux ratio (human BCRP) | microsomal CLint [11] |
| --- | --- | --- | --- | --- | --- | --- | --- | --- | --- | --- | --- | --- | --- |
| CN1C(=O)[C@H]2CN(S(=O)(=O)c3ccc4occc4c3)C[C@H]2c2cnccc21 | 1.9 | > 20000 nM | inactive | 20000 to 25000 nM | > 25 µM | – | – | – | – | – | – | – | – |
| CN1C(=O)[C@@H]2CN(S(=O)(=O)c3ccc4occc4c3)C[C@@H]2c2cnccc21 | – | 190 nM | 1.53 g | 450 nM | 0.2 µM | 1.2 | 1.5 | 4.4 | 188 µL/min/mg | 100% | 69 ×10⁻⁶ cm/s | 1.1 | – |
| C[C@H]1[C@H]2C(=O)N(C)c3ccncc3[C@H]2CN1S(=O)(=O)c1ccc2c(c1)OCO2 | – | 11 nM | – | 50 nM | 0.025 µM | – | 1.6 | – | 254 µL/min/mg | – | 43.1 ×10⁻⁶ cm/s | – | 83 µL/min/mg |
